ChEMBL document CHEMBL1287652, “QSAR modeling, synthesis and bioassay of diverse leukemia RPMI-8226 cell line active agents” (2010)

How the values were obtained:
Type in all cases: functional
OVCAR-3 = assay: Antitumor activity against human OVCAR-3 cells at 10 uM after 48 hrs by sulforhodamine B assay relative to control; details: OVCAR-3, 48 h, values are per cent of control
Summary of the method: (§1)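 NCI panel lines were grown in RPMI-1640 with 5% FBS and 2 mM L-glutamine and seeded at 5000–40,000 cells/well according to doubling time. After 24 h at 37 °C, 5% CO2, one dose from a DMSO stock was added for 48 h. Cells were TCA-fixed (10% final adherent, 16% suspension), SRB-stained and read at 515 nm. Percent growth is relative to untreated control.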

COLO 205 = assay: Antitumor activity against human COLO205 cells at 10 uM after 48 hrs by sulforhodamine B assay relative to control; details: COLO 205, 48 h, values are per cent of control
Summary of the method: (§2)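 Single-dose screen in a 55-line panel. Cells in RPMI-1640 with 5% FBS and 2 mM glutamine were preincubated for 24 h, then exposed to compound (DMSO stock diluted in medium) for 48 h at 37 °C with 5% CO2. Cells were fixed with cold TCA, stained with 0.4% SRB in 1% acetic acid, and dye was solubilized in 10 mM Tris base and read at 515 nm. Growth is given as percent of untreated control.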

TK-10 = assay: Antitumor activity against human TK10 cells at 10 uM after 48 hrs by sulforhodamine B assay relative to control; details: TK-10, 48 h, values are per cent of control
Summary of the method: (§3)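 NCI panel line grown in RPMI-1640 with 5% FBS and 2 mM L-glutamine, plated at 5000–40,000 cells/well, 24 h preincubation. Single final 10 µM from DMSO stock, 48 h at 37 °C, 5% CO2. TCA fixation (10% adherent, 16% suspension), SRB stain, absorbance 515 nm. Percent growth relative to untreated control.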

BT-549 = assay: Antitumor activity against human BT549 cells at 10 uM after 48 hrs by sulforhodamine B assay relative to control; details: BT-549, 48 h, values are per cent of control; summary of the method: as §2
A549 = assay: Antitumor activity against human A549 cells at 10 uM after 48 hrs by sulforhodamine B assay relative to control; details: A549, 48 h, values are per cent of control; summary of the method: as §2
SF-295 = assay: Antitumor activity against human SF295 cells at 10 uM after 48 hrs by sulforhodamine B assay relative to control; details: SF-295, 48 h, values are per cent of control; summary of the method: as §1
NCI-H322M = assay: Antitumor activity against human NCI-H322M cells at 10 uM after 48 hrs by sulforhodamine B assay relative to control; details: values are per cent of control; summary of the method: as §1
OVCAR-8 = assay: Antitumor activity against human OVCAR8 cells at 10 uM after 48 hrs by sulforhodamine B assay relative to control; details: OVCAR-8, 48 h, values are per cent of control; summary of the method: as §1
NCI-H23 = assay: Antitumor activity against human NCI-H23 cells at 10 uM after 48 hrs by sulforhodamine B assay relative to control; details: NCI-H23, 48 h, values are per cent of control; summary of the method: as §1
NCI-H522 = assay: Antitumor activity against human NCI-H522 cells at 10 uM after 48 hrs by sulforhodamine B assay relative to control; details: NCI-H522, 48 h, values are per cent of control; summary of the method: as §1
SK-MEL-28 = assay: Antitumor activity against human SK-MEL-28 cells at 10 uM after 48 hrs by sulforhodamine B assay relative to control; details: SK-MEL-28, 48 h, values are per cent of control; summary of the method: as §1
IGROV-1 = assay: Antitumor activity against human IGROV1 cells at 10 uM after 48 hrs by sulforhodamine B assay relative to control; details: IGROV-1, 48 h, values are per cent of control; summary of the method: as §2
NCI/ADR-RES = assay: Antitumor activity against human NCI/ADR-RES cells at 10 uM after 48 hrs by sulforhodamine B assay relative to control; details: values are per cent of control; summary of the method: as §1
U-251 = assay: Antitumor activity against human U251 cells at 10 uM after 48 hrs by sulforhodamine B assay relative to control; details: U-251, 48 h, values are per cent of control; summary of the method: as §3
OVCAR-5 = assay: Antitumor activity against human OVCAR5 cells at 10 uM after 48 hrs by sulforhodamine B assay relative to control; details: OVCAR-5, 48 h, values are per cent of control; summary of the method: as §1
SR = assay: Antitumor activity against human SR cells at 10 uM after 48 hrs by sulforhodamine B assay relative to control; details: values are per cent of control; summary of the method: as §3
Malme-3M = assay: Antitumor activity against human MALME-3M cells at 10 uM after 48 hrs by sulforhodamine B assay relative to control; details: values are per cent of control; summary of the method: as §2
UACC-62 = assay: Antitumor activity against human UACC62 cells at 10 uM after 48 hrs by sulforhodamine B assay relative to control; details: UACC-62, 48 h, values are per cent of control; summary of the method: as §3
LOX IMVI = assay: Antitumor activity against human LOXIMVI cells at 10 uM after 48 hrs by sulforhodamine B assay relative to control; details: values are per cent of control; summary of the method: as §2
[1] = Antitumor activity against human Hs 578T cells at 10 uM after 48 hrs by sulforhodamine B assay relative to control; details: values are per cent of control; summary of the method: as §2
PC-3 = assay: Antitumor activity against human PC3 cells at 10 uM after 48 hrs by sulforhodamine B assay relative to control; details: PC-3, 48 h, values are per cent of control; summary of the method: as §1
M14 = assay: Antitumor activity against human M14 cells at 10 uM after 48 hrs by sulforhodamine B assay relative to control; details: M14, 48 h, values are per cent of control; summary of the method: as §2
HOP-92 = assay: Antitumor activity against human HOP92 cells at 10 uM after 48 hrs by sulforhodamine B assay relative to control; details: HOP-92, 48 h, values are per cent of control; summary of the method: as §2
SK-MEL-5 = assay: Antitumor activity against human SK-MEL-5 cells at 10 uM after 48 hrs by sulforhodamine B assay relative to control; details: SK-MEL-5, 48 h, values are per cent of control; summary of the method: as §1
MCF7 = assay: Antitumor activity against human MCF7 cells at 10 uM after 48 hrs by sulforhodamine B assay relative to control; details: MCF7, 48 h, values are per cent of control; summary of the method: as §2

Compound `COc1ccc(NC(=O)Nc2ccc(OCCCOc3ccc(NC(=O)Nc4ccc(OC)cc4)cc3)cc2)cc1` has a growth, % of control at 10 µM (OVCAR-3) of 116%, a growth, % of control at 10 µM (COLO 205) of 124% and a growth, % of control at 10 µM (TK-10) of 123%. For the same compound, the growth, % of control at 10 µM (BT-549) was 88.1%, the growth, % of control at 10 µM (A549) was 111% and the growth, % of control at 10 µM (SF-295) was 71.7%. The growth, % of control at 10 µM (NCI-H322M) was 90.2%, the growth, % of control at 10 µM (OVCAR-8) was 70.1% and the growth, % of control at 10 µM (NCI-H23) was 94.5%. For the same compound, the growth, % of control at 10 µM (NCI-H522) was 98.3%, the growth, % of control at 10 µM (SK-MEL-28) was 204% and the growth, % of control at 10 µM (IGROV-1) was 90.2%. The growth, % of control at 10 µM (NCI/ADR-RES) was 94.4%, the growth, % of control at 10 µM (U-251) was 89.8% and the growth, % of control at 10 µM (OVCAR-5) was 88.4%. It also gave a growth, % of control at 10 µM (SR) of 90.4%, a growth, % of control at 10 µM (Malme-3M) of 93.3% and a growth, % of control at 10 µM (UACC-62) of 109%. The growth, % of control at 10 µM (LOX IMVI) was 99.3%, the growth, % of control at 10 µM [1] was 88.2% and the growth, % of control at 10 µM (PC-3) was 108%. For the same compound, the growth, % of control at 10 µM (M14) was 95.5%, the growth, % of control at 10 µM (HOP-92) was 81.5% and the growth, % of control at 10 µM (SK-MEL-5) was 99.5%. For the same compound, the growth, % of control at 10 µM (MCF7) was 55%.
